Values after ≈ are worked out from the molar mass of the structure shown.
How the values were obtained:
[1] = system: Bacillus cereus; experiment: Antibacterial activity against Bacillus cereus clinical isolate after 24 hrs by iodonitrotetrazolium chloride dye based microdilution assay; format: functional
How it was run: (§1)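 Fresh overnight cultures adjusted spectrophotometrically to 1×10^5 CFU/mL, giving 1.0×10^4 CFU per well in tryptic soy broth. Compounds were dissolved in 5% DMSO and tested at 0.001-1.0 mg/ml by serial dilution; 5% DMSO was the negative control. After 24 h at 37 °C, 0.2 mg/mL INT solution was added for 30 min at 37 °C and OD read at 655 nm. MIC is the lowest concentration giving significant growth inhibition versus the positive control. Duplicates, repeated three times.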

[2] = system: Bacillus cereus; experiment: Bactericidal activity against Bacillus cereus clinical isolate incubated for 24 hrs followed by re-plating on tryptic soy broth; format: functional
How it was run: (§2)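 Bacteria were grown in tryptic soy broth, 1.0×10^4 CFU per well, with compounds in 5% DMSO at 0.001-1.0 mg/ml for 24 h at 37 °C. Then 10 µL was subcultured into fresh TSB. MBC is the lowest concentration showing no growth after subculture, taken as 99.5% kill of the original inoculum. Duplicates, repeated three times.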

[3] = system: Micrococcus flavus; experiment: Antibacterial activity against Micrococcus flavus ATCC 10240 after 24 hrs by iodonitrotetrazolium chloride dye based microdilution method; format: functional; conditions: ATCC 10240, 24 h; how it was run: as §1
[4] = system: Micrococcus flavus; experiment: Bactericidal activity against Micrococcus flavus ATCC 10240 incubated for 24 hrs followed by re-plating on tryptic soy broth; format: functional; conditions: ATCC 10240, 24 h; how it was run: as §2
[5] = system: Staphylococcus aureus; experiment: Antibacterial activity against Staphylococcus aureus ATCC 6538 after 24 hrs by iodonitrotetrazolium chloride dye based microdilution method; format: functional; conditions: ATCC 6538, 24 h; how it was run: as §1
[6] = system: Staphylococcus aureus; experiment: Bactericidal activity against Staphylococcus aureus ATCC 6538 incubated for 24 hrs followed by re-plating on tryptic soy broth; format: functional; conditions: ATCC 6538, 24 h; how it was run: as §2
[7] = system: Listeria monocytogenes; experiment: Antibacterial activity against Listeria monocytogenes NCTC 7973 after 24 hrs by iodonitrotetrazolium chloride dye based microdilution method; format: functional; conditions: NCTC 7973, 24 h; how it was run: as §1
[8] = system: Listeria monocytogenes; experiment: Bactericidal activity against Listeria monocytogenes NCTC 7973 incubated for 24 hrs followed by re-plating on tryptic soy broth; format: functional; conditions: NCTC 7973, 24 h; how it was run: as §2
[9] = system: Enterobacter cloacae; experiment: Antibacterial activity against Enterobacter cloacae clinical isolate after 24 hrs by iodonitrotetrazolium chloride dye based microdilution method; format: functional; how it was run: as §1
[10] = system: Enterobacter cloacae; experiment: Bactericidal activity against Enterobacter cloacae incubated for 24 hrs followed by re-plating on tryptic soy broth; format: functional; how it was run: as §2
[11] = system: Pseudomonas aeruginosa; experiment: Antibacterial activity against Pseudomonas aeruginosa ATCC 27853 after 24 hrs by iodonitrotetrazolium chloride dye based microdilution method; format: functional; conditions: ATCC 27853, 24 h; how it was run: as §1
[12] = system: Pseudomonas aeruginosa; experiment: Bactericidal activity against Pseudomonas aeruginosa ATCC 27853 incubated for 24 hrs followed by re-plating on tryptic soy broth; format: functional; conditions: ATCC 27853, 24 h; how it was run: as §2
[13] = system: Salmonella typhimurium; experiment: Antibacterial activity against Salmonella typhimurium ATCC 13311 after 24 hrs by iodonitrotetrazolium chloride dye based microdilution method; format: functional, Salmonella enterica subsp. enterica serovar Typhimurium; conditions: Salmonella enterica, ATCC 13311, 24 h; how it was run: as §1
[14] = system: Salmonella typhimurium; experiment: Bactericidal activity against Salmonella typhimurium ATCC 13311 incubated for 24 hrs followed by re-plating on tryptic soy broth; format: functional, Salmonella enterica subsp. enterica serovar Typhimurium; conditions: Salmonella enterica, ATCC 13311, 24 h; how it was run: as §2
[15] = system: Escherichia coli; experiment: Antibacterial activity against Escherichia coli ATCC 35210 after 24 hrs by iodonitrotetrazolium chloride dye based microdilution method; format: functional; conditions: ATCC 35210, 24 h; how it was run: as §1
[16] = system: Escherichia coli; experiment: Bactericidal activity against Escherichia coli ATCC 35210 incubated for 24 hrs followed by re-plating on tryptic soy broth; format: functional; conditions: ATCC 35210, 24 h; how it was run: as §2
[17] = system: Aspergillus fumigatus; experiment: Antifungal activity against Aspergillus fumigatus ATCC 1022 after 72 hrs by microdilution technique; format: functional; conditions: ATCC 1022, 72 h
How it was run: (§3)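 Spores were washed off malt agar with 0.85% saline containing 0.1% Tween 80 and adjusted to about 1.0×10^5 per well. Compounds in 5% DMSO were serially diluted (0.001-1.0 mg/ml) in malt broth with inoculum. Plates were shaken at 160 rpm for 72 h at 28 °C. MIC is the lowest concentration without visible growth under a binocular microscope. Three independent experiments in duplicate.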

[18] = system: Aspergillus fumigatus; experiment: Fungicidal activity against Aspergillus fumigatus ATCC 1022 incubated for 72 hrs followed by sub-culturing on broth malt medium and measured after 72 hrs; format: functional; conditions: ATCC 1022, 72 h
How it was run: (§4)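 After 72 h exposure in malt broth, 2 µL from test wells was subcultured into wells holding 100 µL broth and incubated a further 72 h at 28 °C. MFC is the lowest concentration with no visible growth, taken as 99.5% kill of the original inoculum. Three independent experiments in duplicate.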

[19] = system: Aspergillus versicolor; experiment: Antifungal activity against Aspergillus versicolor ATCC 11730 after 72 hrs by microdilution method; format: functional; conditions: ATCC 11730, 72 h; how it was run: as §3
[20] = system: Aspergillus versicolor; experiment: Fungicidal activity against Aspergillus versicolor ATCC 11730 incubated for 72 hrs followed by sub-culturing on broth malt medium and measured after 72 hrs; format: functional; conditions: ATCC 11730, 72 h; how it was run: as §4
[21] = system: Aspergillus ochraceus; experiment: Antifungal activity against Aspergillus ochraceus ATCC 12066 after 72 hrs by microdilution technique; format: functional; conditions: ATCC 12066, 72 h; how it was run: as §3
[22] = system: Aspergillus ochraceus; experiment: Fungicidal activity against Aspergillus ochraceus ATCC 12066 incubated for 72 hrs followed by sub-culturing on broth malt medium and measured after 72 hrs; format: functional; conditions: ATCC 12066, 72 h; how it was run: as §4
[23] = system: Aspergillus niger; experiment: Antifungal activity against Aspergillus niger ATCC 6275 after 72 hrs by microdilution technique; format: functional; conditions: ATCC 6275, 72 h; how it was run: as §3
[24] = system: Aspergillus niger; experiment: Fungicidal activity against Aspergillus niger ATCC 6275 incubated for 72 hrs followed by sub-culturing on broth malt medium and measured after 72 hrs; format: functional; conditions: ATCC 6275, 72 h; how it was run: as §4
[25] = system: Trichoderma viride; experiment: Antifungal activity against Trichoderma viride IAM 5061 after 72 hrs by microdilution technique; format: functional; conditions: IAM 5061, 72 h; how it was run: as §3
[26] = system: Trichoderma viride; experiment: Fungicidal activity against Trichoderma viride IAM 5061 incubated for 72 hrs followed by sub-culturing on broth malt medium and measured after 72 hrs; format: functional; conditions: IAM 5061, 72 h; how it was run: as §4
[27] = system: Penicillium ochrochloron; experiment: Antifungal activity against Penicillium ochrochloron ATCC 9112 after 72 hrs by microdilution technique; format: functional; conditions: ATCC 9112, 72 h; how it was run: as §3
[28] = system: Penicillium ochrochloron; experiment: Fungicidal activity against Penicillium ochrochloron ATCC 9112 incubated for 72 hrs followed by sub-culturing on broth malt medium and measured after 72 hrs; format: functional; conditions: ATCC 9112, 72 h; how it was run: as §4
[29] = Antifungal activity against Penicillium funiculosum ATCC 36839 after 72 hrs by microdilution technique; format: functional; conditions: Talaromyces pinophilus, ATCC 36839, 72 h; how it was run: as §3
[30] = Fungicidal activity against Penicillium funiculosum ATCC 36839 incubated for 72 hrs followed by sub-culturing on broth malt medium and measured after 72 hrs; format: functional; conditions: Talaromyces pinophilus, ATCC 36839, 72 h; how it was run: as §4
[31] = system: Penicillium cyclopium; experiment: Antifungal activity against Penicillium verrucosum var. cyclopium food isolate after 72 hrs by microdilution technique; format: functional; how it was run: as §3
[32] = system: Penicillium cyclopium; experiment: Fungicidal activity against Penicillium verrucosum var. cyclopium food isolate incubated for 72 hrs followed by sub-culturing on broth malt medium and measured after 72 hrs; format: functional; how it was run: as §4

Row | Compound | MIC [1] | MBC [2] | MIC [3] | MBC [4] | MIC [5] | MBC [6] | MIC [7] | MBC [8] | MIC [9] | MBC [10] | MIC [11] | MBC [12] | MIC [13] | MBC [14] | MIC [15] | MBC [16] | MIC [17] | MFC [18] | MIC [19] | MFC [20] | other results
1 | CCOc1ccc2c(c1)-c1c(ssc1=S)C(C)(C)N2 | 29.5 µM (≈ 9.13 µg/mL) | 59 µM (≈ 18.3 µg/mL) | 29.5 µM (≈ 9.13 µg/mL) | 59 µM (≈ 18.3 µg/mL) | 29.5 µM (≈ 9.13 µg/mL) | 59 µM (≈ 18.3 µg/mL) | 29.5 µM (≈ 9.13 µg/mL) | 59 µM (≈ 18.3 µg/mL) | 29.5 µM (≈ 9.13 µg/mL) | 59 µM (≈ 18.3 µg/mL) | 29.5 µM (≈ 9.13 µg/mL) | 59 µM (≈ 18.3 µg/mL) | 29.5 µM (≈ 9.13 µg/mL) | 59 µM (≈ 18.3 µg/mL) | 29.5 µM (≈ 9.13 µg/mL) | 59 µM (≈ 18.3 µg/mL) | 5.9 ×10⁻² mM | 11.8 ×10⁻² mM | 5.9 ×10⁻² mM | 11.8 ×10⁻² mM | MIC [21]: 11.8 ×10⁻² mM; MFC [22]: 23.6 ×10⁻² mM; MIC [23]: 4.32 ×10⁻² mM; MFC [24]: 11.8 ×10⁻² mM; MIC [25]: 1.18 ×10⁻² mM; MFC [26]: 2.95 ×10⁻² mM; MIC [27]: 0.79 ×10⁻² mM; MFC [28]: 1.57 ×10⁻² mM; MIC [29]: 11.8 ×10⁻² mM; MFC [30]: 23.6 ×10⁻² mM; MIC [31]: 8.85 ×10⁻² mM; MFC [32]: 23.6 ×10⁻² mM
2 | Cc1ccc2c(c1)-c1c(ssc1=S)C(C)(C)N2C(=O)CSc1nn(-c2ccccc2)c(=S)s1 | 27.5 µM (≈ 15 µg/mL) | 55 µM (≈ 30 µg/mL) | 27.5 µM (≈ 15 µg/mL) | 55 µM (≈ 30 µg/mL) | 27.5 µM (≈ 15 µg/mL) | 55 µM (≈ 30 µg/mL) | 27.5 µM (≈ 15 µg/mL) | 55 µM (≈ 30 µg/mL) | 27.5 µM (≈ 15 µg/mL) | 55 µM (≈ 30 µg/mL) | 27.5 µM (≈ 15 µg/mL) | 55 µM (≈ 30 µg/mL) | 27.5 µM (≈ 15 µg/mL) | 55 µM (≈ 30 µg/mL) | 27.5 µM (≈ 15 µg/mL) | 55 µM (≈ 30 µg/mL) | 8.24 ×10⁻² mM | 22 ×10⁻² mM | 22 ×10⁻² mM | 44 ×10⁻² mM | MIC [21]: 1.47 ×10⁻² mM; MFC [22]: 2.75 ×10⁻² mM; MIC [23]: 2.02 ×10⁻² mM; MFC [24]: 5.5 ×10⁻² mM; MIC [25]: 1.1 ×10⁻² mM; MFC [26]: 1.47 ×10⁻² mM; MIC [27]: 2.75 ×10⁻² mM; MFC [28]: 5.5 ×10⁻² mM; MIC [29]: 2.75 ×10⁻² mM; MFC [30]: 5.5 ×10⁻² mM; MIC [31]: 22 ×10⁻² mM; MFC [32]: 44 ×10⁻² mM

Source: ChEMBL document CHEMBL4393701, “Appendix A. dithioloquinolinethiones as new potential multitargeted antibacterial and antifungal agents: Synthesis, biological evaluation and molecular docking studies” (2019)
